pIC50: −log10 of the molar value.
Experiments:
[1] = system: UACC-903; experiment: Antitumor activity against human UACC-903 cells xenografted in athymic Harlan Sprague-Dawley nude mouse assessed as reduction in tumor growth at 8.5 to 10 mg/kg, ip administered thrice per week for 24 days measured after 21 days; type: functional; details: dose mg/kg 8.5-10; route intraperitoneal
Method in brief: (§1)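 Female athymic nude mice, 4–6 weeks old, received 5×10^6 UACC 903 cells s.c. in DMEM/10% FBS above both rib cages. After six days they were randomized at 5 mice/group, 2 tumors/mouse. Dosing was i.p. Mon/Wed/Fri, with one arm dosed daily; controls got DMSO vehicle. Tumor dimensions (calipers, mm³) and body weight were recorded three times weekly.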

[2] = system: Mus musculus; experiment: Systemic toxicity in Swiss Webster mouse assessed as mortality at 15 mg/kg, ip administered every day for 28 days; type: organism-based; parameters: dose 15 mg/kg, route intraperitoneal; details: in vivo, 672 h
Method in brief: (§2)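 Swiss Webster mice, n = 4 per group, dosed i.p. once daily for 28 days at 5, 7.5, 10 or 15 mg/kg body weight. Body weight recorded twice per week; deaths noted over the dosing period.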

[3] = Cytotoxicity against human SK-MEL-37 cells after 72 hrs by MTS assay; type: functional, cell-based
Method in brief: (§3)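 Cells in DMEM with 10% FBS at 37 °C and 5% CO2 were plated at 5×10^3 per well and grown 24 h. They were then exposed 24 or 72 h to 0.5, 1, 5, 10, 25 and 50 µM, with final DMSO 0.5% and DMSO controls. MTS/PMS was added for 4 h at 37 °C. A492 was read with the medium blank subtracted and expressed as % of control. IC50 was taken from three independent experiments (mean ± S.E.).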

[4] = system: UACC-903; experiment: Induction of apoptosis in human UACC-903 cells assessed as viable cells at 25 uM after 24 hrs using annexin-V-PE/7-AAD double staining by flow cytometry; type: functional; details: UACC-903, 24 h, read-out: Activity
Method in brief: (§4)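 UACC 903 cells were exposed 24 h at 37 °C to 1, 5 or 25 µM, with DMSO as control. Cells were harvested, washed twice in cold PBS and resuspended at 1×10^6 cells/mL in binding buffer. They were stained with 7-AAD plus PE Annexin V for 20 min at room temperature in the dark and run by flow cytometry within 1 h. Gating: double-negative live, 7-AAD+ dead, Annexin V+/7-AAD− early apoptotic. Three separate experiments.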

[5] = system: UACC-903; experiment: Induction of apoptosis in human UACC-903 cells assessed as viable cells at 5 uM after 24 hrs using annexin-V-PE/7-AAD double staining by flow cytometry; type: functional; details: UACC-903, 24 h, read-out: Activity; method in brief: as §4
[6] = system: UACC-903; experiment: Cytotoxicity against human UACC-903 cells assessed as decrease in cell viability after 72 hrs by MTS assay; type: functional, cell-based; method in brief: as §3
[7] = system: SK-MEL-37 (Homo sapiens); experiment: Cytotoxicity against human SK-MEL-37 cells assessed as decrease in cell viability after 24 hrs by MTS assay
[8] = system: Mus musculus; experiment: Systemic toxicity in athymic Harlan Sprague-Dawley nude mouse xenografted with human UACC-903 cells assessed as reduction in body weight at 8.5 to 10 mg/kg, ip administered thrice a week for 24 days; type: organism-based; parameters: dose 8.5-10 mg/kg, route intraperitoneal; details: in vivo, 576 h; method in brief: as §1
[9] = Cytotoxicity against human 1205 Lu cells after 24 hrs by MTS assay; type: functional, cell-based; method in brief: as §3
[10] = system: UACC-903; experiment: Induction of apoptosis in human UACC-903 cells assessed as late apoptotic cells at 25 uM after 24 hrs using annexin-V-PE/7-AAD double staining by flow cytometry; type: functional; method in brief: as §4
[11] = Cytotoxicity against human 1205 Lu cells after 72 hrs by MTS assay; type: functional, cell-based; method in brief: as §3
[12] = system: UACC-903; experiment: Cytotoxicity against human UACC-903 cells after 72 hrs by MTS assay; type: functional, cell-based; details: UACC-903, 72 h; method in brief: as §3
[13] = system: UACC-903; experiment: Induction of apoptosis in human UACC-903 cells assessed as viable cells at 1 uM after 24 hrs using annexin-V-PE/7-AAD double staining by flow cytometry; type: functional; details: UACC-903, 24 h, read-out: Activity; method in brief: as §4
[14] = system: Mus musculus; experiment: Systemic toxicity in Swiss Webster mouse assessed as weight loss at 10 mg/kg, ip administered every day for 28 days; type: organism-based; parameters: dose 10 mg/kg, route intraperitoneal; details: in vivo, 672 h; method in brief: as §2
[15] = system: UACC-903; experiment: Induction of apoptosis in human UACC-903 cells assessed as late apoptotic cells at 1 uM after 24 hrs using annexin-V-PE/7-AAD double staining by flow cytometry; type: functional; method in brief: as §4
[16] = system: UACC-903; experiment: Cytotoxicity against human UACC-903 cells after 24 hrs by MTS assay; type: functional, cell-based; details: UACC-903, 24 h; method in brief: as §3
[17] = system: UACC-903; experiment: Induction of apoptosis in human UACC-903 cells assessed as early apoptotic cells at 5 uM after 24 hrs using annexin-V-PE/7-AAD double staining by flow cytometry; type: functional; method in brief: as §4
[18] = system: SK-MEL-37 (Homo sapiens); experiment: Cytotoxicity against human SK-MEL-37 cells assessed as decrease in cell viability after 72 hrs by MTS assay
[19] = system: UACC-903; experiment: Induction of apoptosis in human UACC-903 cells assessed as early apoptotic cells at 1 uM after 24 hrs using annexin-V-PE/7-AAD double staining by flow cytometry; type: functional; method in brief: as §4
[20] = system: UACC-903; experiment: Induction of apoptosis in human UACC-903 cells assessed as non-viable cells at 25 uM after 24 hrs using annexin-V-PE/7-AAD double staining by flow cytometry; type: functional; method in brief: as §4
[21] = system: A375-S2; experiment: Cytotoxicity against human A375-S2 cells assessed as decrease in cell viability after 72 hrs by MTS assay; type: functional, cell-based; method in brief: as §3
[22] = Cytotoxicity against human A375-S2 cells after 72 hrs by MTS assay; type: functional, cell-based; details: A375-S2, 72 h; method in brief: as §3
[23] = system: UACC-903; experiment: Induction of apoptosis in human UACC-903 cells assessed as early apoptotic cells at 25 uM after 24 hrs using annexin-V-PE/7-AAD double staining by flow cytometry; type: functional; method in brief: as §4
[24] = system: 1205Lu; experiment: Cytotoxicity against human 1205 Lu cells assessed as decrease in cell viability after 72 hrs by MTS assay; type: functional, cell-based; method in brief: as §3
[25] = system: UACC-903; experiment: Induction of apoptosis in human UACC-903 cells assessed as late apoptotic cells at 5 uM after 24 hrs using annexin-V-PE/7-AAD double staining by flow cytometry; type: functional; method in brief: as §4
[26] = system: UACC-903; experiment: Induction of apoptosis in human UACC-903 cells assessed as non-viable cells at 1 uM after 24 hrs using annexin-V-PE/7-AAD double staining by flow cytometry; type: functional; method in brief: as §4
[27] = system: Mus musculus; experiment: Systemic toxicity in Swiss Webster mouse assessed as mortality at 10 mg/kg, ip administered every day for 28 days; type: organism-based; parameters: dose 10 mg/kg, route intraperitoneal; details: in vivo, 672 h; method in brief: as §2
[28] = system: 1205Lu; experiment: Cytotoxicity against human 1205 Lu cells assessed as decrease in cell viability after 24 hrs by MTS assay; type: functional, cell-based; method in brief: as §3
[29] = Cytotoxicity against human SK-MEL-37 cells after 24 hrs by MTS assay; type: functional, cell-based; method in brief: as §3
[30] = system: UACC-903; experiment: Cytotoxicity against human UACC-903 cells assessed as decrease in cell viability after 24 hrs by MTS assay; type: functional, cell-based; method in brief: as §3
[31] = system: UACC-903; experiment: Induction of apoptosis in human UACC-903 cells assessed as non-viable cells at 5 uM after 24 hrs using annexin-V-PE/7-AAD double staining by flow cytometry; type: functional; method in brief: as §4
[32] = system: UACC-903; experiment: Induction of apoptosis in human UACC-903 cells assessed as increase in apoptotic cells after 24 hrs using annexin-V-PE/7-AAD double staining by flow cytometry; type: functional, cell-based; method in brief: as §4
[33] = system: A375-S2; experiment: Cytotoxicity against human A375-S2 cells assessed as decrease in cell viability after 24 hrs by MTS assay; type: functional, cell-based; method in brief: as §3
[34] = Cytotoxicity against human A375-S2 cells after 24 hrs by MTS assay; type: functional, cell-based; details: A375-S2, 24 h; method in brief: as §3

SMILES: O=C1c2cccc3cccc(c23)C(=O)N1CCCCN=C=S
- growth inhibition (GI) [1]: 30%
- Activity [2]: Toxic
- pIC50 [3]: 5.67
- viability at 25 µM [4]: 22.5%
- viability at 5 µM [5]: 39.4%
- Activity [6]: Dose-dependent effect
- Activity [7]: Dose-dependent effect
- Activity [8]: Non-toxic
- pIC50 [9]: 5.31
- Activity [10]: 19.3%
- pIC50 [11]: 5.52
- pIC50 [12]: 5.29
- viability at 1 µM [13]: 62.7%
- Activity [14]: Non-toxic
- Activity [15]: 9.79%
- pIC50 [16]: 4.97
- Activity [17]: 34.9%
- Activity [18]: Dose-dependent effect
- Activity [19]: 21.1%
- Activity [20]: 6.43%
- Activity [21]: Dose-dependent effect
- pIC50 [22]: 5.46
- Activity [23]: 51.7%
- Activity [24]: Dose-dependent effect
- Activity [25]: 16%
- Activity [26]: 6.42%
- Activity [27]: Non-toxic
- Activity [28]: Dose-dependent effect
- pIC50 [29]: 5.41
- Activity [30]: Dose-dependent effect
- Activity [31]: 9.69%
- Activity [32]: Dose-dependent effect
- Activity [33]: Dose-dependent effect
- pIC50 [34]: 5.16

SMILES: O=C1c2cccc3cccc(c23)C(=O)N1CCCCCCN=C=S
- growth inhibition (GI) [1]: 50%
- Activity [2]: Toxic
- pIC50 [3]: 5.78
- viability at 25 µM [4]: 18.7%
- viability at 5 µM [5]: 19.6%
- Activity [6]: Dose-dependent effect
- Activity [7]: Dose-dependent effect
- Activity [8]: Non-toxic
- pIC50 [9]: 4.94
- Activity [10]: 8.56%
- pIC50 [11]: 5.28
- pIC50 [12]: 5.12
- viability at 1 µM [13]: 77.8%
- Activity [14]: Non-toxic
- Activity [15]: 6.25%
- pIC50 [16]: 5.04
- Activity [17]: 49.6%
- Activity [18]: Dose-dependent effect
- Activity [19]: 12.9%
- Activity [20]: 1.15%
- Activity [21]: Dose-dependent effect
- pIC50 [22]: 5.45
- Activity [23]: 71.6%
- Activity [24]: Dose-dependent effect
- Activity [25]: 28.7%
- Activity [26]: 2.99%
- Activity [27]: Non-toxic
- Activity [28]: Dose-dependent effect
- pIC50 [29]: 5.51
- Activity [30]: Dose-dependent effect
- Activity [31]: 2.11%
- Activity [32]: Dose-dependent effect
- Activity [33]: Dose-dependent effect
- pIC50 [34]: 5.29

— ChEMBL document CHEMBL1806370, “Development of novel naphthalimide derivatives and their evaluation as potential melanoma therapeutics” (Eur J Med Chem, 2011)
